From ChEMBL document CHEMBL2424563, “Semisynthesis of mallotus B from rottlerin: evaluation of cytotoxicity and apoptosis-inducing activity” (J Nat Prod, 2013)
Calls of active or inactive are those of the source. The calls are words filed in the database; no cut-off is given here.

Tests used:
HL-60 [1] = assay: Cell cycle arrest in human HL60 cells assessed as accumulation at S phase at 30 uM after 24 hrs by propidium iodide staining-based FACS flow cytometric analysis (reference value: 54%); format: functional
Method in brief: (§1)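 HL-60 cells seeded at 0.44 × 10^6/mL and exposed to 10, 20, 30 or 40 μM for 24 h. Cells were pelleted at 400g, washed in ice-cold PBS and fixed overnight in ice-cold 70% ethanol at 4 °C. They were treated with RNase (0.2 mg/mL) for 1 h at 37 °C, then stained with PI (10 μg/mL) for 30 min in the dark. Flow cytometry collected 10 000 events (FL2-A vs FL2-W). Sub-G0, G1, S and G2 fractions were fitted by modelling software.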

HL-60 [2] = assay: Cell cycle arrest in human HL60 cells assessed as accumulation at S phase at 10 uM after 24 hrs by propidium iodide staining-based FACS flow cytometric analysis (reference value: 54%); format: functional; method in brief: as §1
HL-60 [3] = assay: Induction of apoptosis in human HL60 cells assessed as cell wall deformation at 20 to 40 uM after 24 hrs by fluorescence microscopic analysis; format: functional, cell-based
Method in brief: (§2)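 After 24 h exposure, HL-60 cells were pelleted at 400g, washed twice in PBS and fixed in cold acetic acid–methanol (1:3) for 3 h on ice. They were spread on slides and dried overnight at room temperature. Staining used Hoechst 33258 (5 μg/mL in 0.45 M disodium phosphate/0.01 M citric acid/0.05% Tween 20) for 30 min at room temperature. Slides were mounted in PBS–glycerol and viewed by fluorescence microscopy at 30× for condensed nuclei and apoptotic bodies.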

HL-60 [4] = assay: Cell cycle arrest in human HL60 cells assessed as accumulation at sub-G0 phase at 10 uM after 24 hrs by propidium iodide staining-based FACS flow cytometric analysis (reference value: 3%); format: functional; method in brief: as §1
HL-60 [5] = assay: Cell cycle arrest in human HL60 cells assessed as accumulation at sub-G0 phase at 40 uM after 24 hrs by propidium iodide staining-based FACS flow cytometric analysis (reference value: 3%); format: functional; method in brief: as §1
HepG2 = assay: Cytotoxicity against human HepG2 cells after 48 hrs by MTT assay; format: functional, cell-based; settings: HepG2, 48 h
Method in brief: (§3)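 Cell lines from NCI, grown in RPMI1640 or MEM with 10% heat-inactivated FBS at 37 °C under 5% CO2. Seeded at 6000 cells/well overnight, then exposed to 1, 10, 30, 50 and 100 μM for 48 h. MTT (2.5 mg/mL) added for 3 h, formazan dissolved in DMSO, OD read at 540 nm (ref 620 nm). Growth taken as treated vs untreated absorbance, giving IC50.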

HL-60 [6] = assay: Induction of apoptosis in human HL60 cells assessed as vesicle formation at 10 to 40 uM after 24 hrs by phase contrast microscopic analysis; format: functional, cell-based
Method in brief: (§4)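 HL-60 cells were exposed to the test concentrations for 24 h. Unstained cells were then photographed under phase-contrast microscopy to assess cellular morphology.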

HL-60 [7] = assay: Induction of apoptosis in human HL60 cells assessed as shrinkage of cell size at 20 to 40 uM after 24 hrs by fluorescence microscopic analysis; format: functional, cell-based; method in brief: as §2
HL-60 [8] = assay: Cell cycle arrest in human HL60 cells assessed as accumulation at G1 phase at 40 uM after 24 hrs by propidium iodide staining-based FACS flow cytometric analysis (reference value: 45%); format: functional; method in brief: as §1
HL-60 [9] = assay: Induction of mitochondrial membrane potential loss in human HL60 cells at 10 uM after 24 hrs by rhodamine-123 staining-based FACS flow cytometric analysis (reference value: 5%); format: functional
HL-60 [10] = assay: Cell cycle arrest in human HL60 cells assessed as accumulation at G1 phase at 10 uM after 24 hrs by propidium iodide staining-based FACS flow cytometric analysis (reference value: 45%); format: functional; method in brief: as §1
HL-60 [11] = assay: Induction of mitochondrial membrane potential loss in human HL60 cells at 30 uM after 24 hrs by rhodamine-123 staining-based FACS flow cytometric analysis (reference value: 5%); format: functional
COLO 205 = assay: Cytotoxicity against human COLO205 cells after 48 hrs by MTT assay; format: functional, cell-based; settings: COLO 205, 48 h; method in brief: as §3
HL-60 [12] = assay: Cytotoxicity against human HL60 cells after 48 hrs by MTT assay; format: functional, cell-based; settings: HL-60, 48 h; method in brief: as §3
HL-60 [13] = assay: Cell cycle arrest in human HL60 cells assessed as accumulation at S phase at 40 uM after 24 hrs by propidium iodide staining-based FACS flow cytometric analysis (reference value: 54%); format: functional; method in brief: as §1
HL-60 [14] = assay: Induction of mitochondrial membrane potential loss in human HL60 cells at 20 uM after 24 hrs by rhodamine-123 staining-based FACS flow cytometric analysis (reference value: 5%); format: functional
HL-60 [15] = assay: Cell cycle arrest in human HL60 cells assessed as accumulation at G2 phase at 20 uM after 24 hrs by propidium iodide staining-based FACS flow cytometric analysis (reference value: 1%); format: functional; method in brief: as §1
HL-60 [16] = assay: Cell cycle arrest in human HL60 cells assessed as accumulation at sub-G0 phase after 24 hrs by propidium iodide staining-based FACS flow cytometric analysis; format: functional
Method in brief: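 HL-60 cells at 0.44 × 10^6/mL treated at 10, 20, 30 and 40 μM for 24 h. Collected at 400g, then fixed overnight in ice-cold 70% ethanol at 4 °C. RNase (0.2 mg/mL) at 37 °C for 1 h, then PI (10 μg/mL) for 30 min in the dark. Flow cytometry on 10 000 events, FL2-A vs FL2-W. Sub-G0 fraction taken as apoptotic.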

HL-60 [17] = assay: Cell cycle arrest in human HL60 cells assessed as accumulation at G2 phase at 10 uM after 24 hrs by propidium iodide staining-based FACS flow cytometric analysis (reference value: 1%); format: functional; method in brief: as §1
HL-60 [18] = assay: Induction of apoptosis in human HL60 cells assessed as formation of scattered apoptotic bodies at 20 to 40 uM after 24 hrs by fluorescence microscopic analysis; format: functional, cell-based; method in brief: as §2
HL-60 [19] = assay: Induction of apoptosis in human HL60 cells assessed as blebbing of cell wall at 10 to 40 uM after 24 hrs by phase contrast microscopic analysis; format: functional, cell-based; method in brief: as §4
HL-60 [20] = assay: Cell cycle arrest in human HL60 cells assessed as accumulation at G2 phase at 30 uM after 24 hrs by propidium iodide staining-based FACS flow cytometric analysis (reference value: 1%); format: functional; method in brief: as §1
PC-3 = assay: Cytotoxicity against human PC3 cells after 48 hrs by MTT assay; format: functional, cell-based; settings: PC-3, 48 h; method in brief: as §3
HL-60 [21] = assay: Cell cycle arrest in human HL60 cells assessed as accumulation at sub-G0 phase at 30 uM after 24 hrs by propidium iodide staining-based FACS flow cytometric analysis (reference value: 3%); format: functional; method in brief: as §1
HL-60 [22] = assay: Cell cycle arrest in human HL60 cells assessed as accumulation at S phase at 20 uM after 24 hrs by propidium iodide staining-based FACS flow cytometric analysis (reference value: 54%); format: functional; method in brief: as §1
HL-60 [23] = assay: Cell cycle arrest in human HL60 cells assessed as accumulation at G1 phase at 20 uM after 24 hrs by propidium iodide staining-based FACS flow cytometric analysis (reference value: 45%); format: functional; method in brief: as §1
HL-60 [24] = assay: Cell cycle arrest in human HL60 cells assessed as accumulation at G1 phase at 30 uM after 24 hrs by propidium iodide staining-based FACS flow cytometric analysis (reference value: 45%); format: functional; method in brief: as §1
HL-60 [25] = assay: Induction of apoptosis in human HL60 cells assessed as nuclear condensation at 20 to 40 uM after 24 hrs by fluorescence microscopic analysis; format: functional, cell-based; method in brief: as §2
HL-60 [26] = assay: Induction of mitochondrial membrane potential loss in human HL60 cells at 40 uM after 24 hrs by rhodamine-123 staining-based FACS flow cytometric analysis (reference value: 5%); format: functional
HL-60 [27] = assay: Cell cycle arrest in human HL60 cells assessed as accumulation at sub-G0 phase at 20 uM after 24 hrs by propidium iodide staining-based FACS flow cytometric analysis (reference value: 3%); format: functional; method in brief: as §1
HL-60 [28] = assay: Cell cycle arrest in human HL60 cells assessed as accumulation at G2 phase at 40 uM after 24 hrs by propidium iodide staining-based FACS flow cytometric analysis (reference value: 1%); format: functional; method in brief: as §1
MIA PaCa-2 = assay: Cytotoxicity against human MIAPaCa2 cells after 48 hrs by MTT assay; format: functional, cell-based; settings: MIA PaCa-2, 48 h; method in brief: as §3

CC(=O)c1c(O)c(C)c(O)c(Cc2c(O)c3c(c(C(=O)/C=C/c4ccccc4)c2O)OC(C)(C)C=C3)c1O [ROTTLERIN]
Activity (HL-60 [1]): 46% | Activity (HL-60 [2]): 26% | Activity (HL-60 [3]): Active | Activity (HL-60 [4]): 19.6% | Activity (HL-60 [5]): 84% | IC50 (HepG2): > 20 µM | Activity (HL-60 [6]): Active | Activity (HL-60 [7]): Active | Activity (HL-60 [8]): 33% | Activity (HL-60 [9]): 18% | Activity (HL-60 [10]): 67% | Activity (HL-60 [11]): 61% | IC50 (COLO 205): > 20 µM | IC50 (HL-60 [12]): 9 µM | Activity (HL-60 [13]): 63% | Activity (HL-60 [14]): 28% | Activity (HL-60 [15]): 12% | Activity (HL-60 [16]): Dose-dependent effect | Activity (HL-60 [17]): 7% | Activity (HL-60 [18]): Active | Activity (HL-60 [19]): Active | Activity (HL-60 [20]): 12% | IC50 (PC-3): > 20 µM | Activity (HL-60 [21]): 80% | Activity (HL-60 [22]): 31% | Activity (HL-60 [23]): 58% | Activity (HL-60 [24]): 42% | Activity (HL-60 [25]): Active | Activity (HL-60 [26]): 89% | Activity (HL-60 [27]): 64% | Activity (HL-60 [28]): 4% | IC50 (MIA PaCa-2): 8 µM

CC1(C)C=Cc2c(OCc3ccccc3)cc(O)c(C(=O)/C=C/c3ccccc3)c2O1
Activity (HL-60 [1]): 49% | Activity (HL-60 [2]): 54% | Activity (HL-60 [3]): Active | Activity (HL-60 [4]): 3% | Activity (HL-60 [5]): 83% | IC50 (HepG2): > 20 µM | Activity (HL-60 [6]): Active | Activity (HL-60 [7]): Active | Activity (HL-60 [8]): 46% | Activity (HL-60 [9]): 6% | Activity (HL-60 [10]): 40% | Activity (HL-60 [11]): 38% | IC50 (COLO 205): > 20 µM | IC50 (HL-60 [12]): 15 µM | Activity (HL-60 [13]): 42% | Activity (HL-60 [14]): 23% | Activity (HL-60 [15]): 8% | Activity (HL-60 [17]): 6% | Activity (HL-60 [18]): Active | Activity (HL-60 [19]): Active | Activity (HL-60 [20]): 8% | IC50 (PC-3): > 20 µM | Activity (HL-60 [21]): 39% | Activity (HL-60 [22]): 48% | Activity (HL-60 [23]): 45% | Activity (HL-60 [24]): 43% | Activity (HL-60 [25]): Active | Activity (HL-60 [26]): 68% | Activity (HL-60 [27]): 9% | Activity (HL-60 [28]): 12% | IC50 (MIA PaCa-2): > 20 µM

CC(=O)c1c(O)c(C)c(O)c(Cc2c(O)c(CC=C(C)C)c(O)c3c2O[C@H](c2ccccc2)CC3=O)c1O
Activity (HL-60 [1]): 16% | Activity (HL-60 [2]): 20% | Activity (HL-60 [3]): Active | Activity (HL-60 [4]): 14% | Activity (HL-60 [5]): 55% | IC50 (HepG2): > 20 µM | Activity (HL-60 [6]): Active | Activity (HL-60 [7]): Active | Activity (HL-60 [8]): 60% | Activity (HL-60 [9]): 6% | Activity (HL-60 [10]): 75% | Activity (HL-60 [11]): 25% | IC50 (COLO 205): > 20 µM | IC50 (HL-60 [12]): 16 µM | Activity (HL-60 [13]): 22% | Activity (HL-60 [14]): 12% | Activity (HL-60 [15]): 4% | Activity (HL-60 [17]): 5% | Activity (HL-60 [18]): Active | Activity (HL-60 [19]): Active | Activity (HL-60 [20]): 7% | IC50 (PC-3): > 20 µM | Activity (HL-60 [21]): 29% | Activity (HL-60 [22]): 18% | Activity (HL-60 [23]): 78% | Activity (HL-60 [24]): 77% | Activity (HL-60 [25]): Active | Activity (HL-60 [26]): 43% | Activity (HL-60 [27]): 26% | Activity (HL-60 [28]): 18% | IC50 (MIA PaCa-2): 9 µM

CC[C@@]1(O)C(=O)OCc2c1cc1n(c2=O)Cc2cc3ccccc3nc2-1 [CAMPTOTHECIN]
IC50 (HepG2): 0.2 µM | IC50 (COLO 205): 0.05 µM | IC50 (HL-60 [12]): 0.06 µM | IC50 (PC-3): 1.2 µM | IC50 (MIA PaCa-2): 0.19 µM
